Measured values taken from PMC12123436 (RSC Chemical Biology, 2025).

Tests used:
U87-MG cells [1] = experiment: MTT; type: cell-based, human; details: for IC50: read-out: IC50,dark, 4 h incubation in dark, dark 20 min, then 16 h dark
In short: (§1)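 In an MTT assay, cells were incubated with test compound in the dark for 4 h. They were then kept dark or irradiated at 450 nm (10 mW cm−2) for 20 min, and held a further 16 h in the dark. IC50 values were obtained under dark and light conditions, and the phototoxicity index was taken as IC50,dark/IC50,light.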

MCF-7 cells [2] = experiment: MTT; type: cell-based; details: for IC50: read-out: IC50,dark, 4 h incubation in dark, dark 20 min, then 16 h dark
In short: as §1

HEK293 cells [3] = experiment: MTT; type: cell-based; details: for IC50: read-out: IC50,dark, 4 h incubation in dark, dark 20 min, then 16 h dark
In short: as §1

Photophysical = type: physicochemical; details: for λem: λex = 350 nm; for τo: λex = 375 nm
[4] = Singlet oxygen quantum yield with 1,3-diphenylisobenzofuran as scavenger; type: physicochemical; details: aerated CH3CN, 298 K, λex = 450 nm
[5] = Emission response upon photoirradiation at 450 nm; type: physicochemical; details: for Emission lifetime τ after photoirradiation / λem after photoirradiation: 10 μM, aerated PBS/DMSO (9:1), 450 nm (10 mW cm−2) 20 min; for λem after photoirradiation: λex = 350 nm
In short: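 Test compound (10 μM) in aerated PBS/DMSO (9:1, v/v) was irradiated at 450 nm (10 mW cm−2) for 20 min at 298 K. Photoproducts were followed by RP-HPLC and identified by ESI-MS. Emission was recorded before and after irradiation (λex 350 nm), and I/Io was taken as the ratio of these intensities. Lifetimes were measured at emission maxima (λex 375 nm).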

[6] = Phosphorogenic response towards BCN-OH; type: physicochemical; details: 10 μM, BCN-OH 500 μM, aerated PBS/DMSO (9:1), dark 16 h; for λem after incubation with BCN-OH: λex = 350 nm
In short: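 Test compound (10 μM) was incubated with excess BCN-OH (500 μM) in aerated PBS/DMSO (9:1, v/v) at 298 K in the dark for 16 h. Emission was recorded with λex 350 nm, and I/Io was taken as intensity with versus without BCN-OH. Lifetimes were measured at emission maxima (λex 375 nm).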

U87-MG cells [7] = experiment: Cellular uptake by ICP-MS; type: cell-based, human; details: 5 µM, 4 h, 37°C
MCF-7 cells [8] = experiment: Cellular uptake by ICP-MS; type: cell-based; details: 5 µM, 4 h, 37°C
HEK293 cells [9] = experiment: Cellular uptake by ICP-MS; type: cell-based; details: 5 µM, 4 h, 37°C
U87-MG cells [10] = experiment: Annexin V/propidium iodide flow cytometry; type: cell-based, human; details: 1 μM, 4 h, photoirradiation at 450 nm (10 mW cm−2) 20 min
In short: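 Cells were pretreated with test compound (1 μM, 4 h), then kept unirradiated or continuously irradiated at 450 nm (10 mW cm−2) for 20 min. They were stained for 15 min with Alexa Fluor 647–Annexin V (λex 638 nm) and propidium iodide (100 μg mL−1 stock; λex 561 nm). Analysis was by flow cytometry.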

U87-MG cells [11] = experiment: Cellular uptake mechanism studies; type: cell-based, human; details: 20 µM, 1 h
U87-MG cells [12] = experiment: Cell death mechanism studies by LSCM; type: cell-based, human; details: 5 μM, 4 h
In short: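 For mitochondrial membrane potential, live cells were pretreated with test compound (5 μM, 4 h), then left unirradiated or irradiated at 450 nm (10 mW cm−2) for 20 min. They were stained with rhodamine 123 (5 μM, 15 min) and imaged by confocal microscopy (λex 488 nm, λem 500–550 nm).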

[13] = potassium phosphate buffer (50 mM, pH 7.4)/CH3CN (1:1), 298 K
[14] = + RGD peptide pretreatment (50 µM, 30 min)

Substance	PI (IC50,dark/IC50,light) (U87-MG cells [1])	IC50 (U87-MG cells [1]) [µM]	PI (IC50,dark/IC50,light) (MCF-7 cells [2])	IC50 (MCF-7 cells [2]) [µM]	λem (Photophysical; CH3CN, 298 K) [nm]	τo (Photophysical; CH3CN, 298 K) [μs]	τo (Photophysical; EtOH/MeOH (4:1) glass, 77 K) [μs]	Φem (Photophysical; [13])	λem (Photophysical; [13]) [nm]	τo (Photophysical; [13]) [μs]	1O2 quantum yield (ΦΔ) [4]	PI (IC50,dark/IC50,light) (HEK293 cells [3])	IC50 (HEK293 cells [3]) [µM]	Emission lifetime τ after photoirradiation [5] [μs]	λem after photoirradiation [5] [nm]	Emission lifetime τ after incubation with BCN-OH [6] [μs]	λem after incubation with BCN-OH [6] [nm]	also measured
[Ir(pqe)2(bpy-CONH2)](PF6) [complex 4]	103	4.1 ± 0.2	105	4.2 ± 0.1	631	0.67	4.23	0.02	648	0.34	–	100	5 ± 0.1	–	–	–	–	–
[Ir(pqe)2(bpy-CONH-S-Tz-Cl)](PF6) [complex 1]	–	–	–	–	632	0.68	4.25	0.002	650	0.23	0.55	–	–	–	–	–	–	–
[Ir(pqe)2(bpy-CONH-S-Tz-S-Et)](PF6) [complex 2]	138	11 ± 1	150	15 ± 1	631	0.60	4.38	0.002	650	0.18	0.60	133	12 ± 1	0.29	648	0.37	631	–
[Ir(pqe)2(bpy-CONH-S-Tz-S-RGD)](CF3COO) [conjugate 1-RGD]	325	26 ± 1	236	–	631	0.58	4.14	0.001	648	0.19	–	>38	> 50	0.26	648	0.33	632	Amount of iridium per average cell (U87-MG cells [7]; [14]): 0.34 fmol; Amount of iridium per average cell (U87-MG cells [7]; − RGD): 0.70 fmol; Amount of iridium per average cell (MCF-7 cells [8]; [14]): 0.25 fmol; Amount of iridium per average cell (MCF-7 cells [8]; − RGD): 0.32 fmol; Amount of iridium per average cell (HEK293 cells [9]; [14]): 0.030 fmol; Amount of iridium per average cell (HEK293 cells [9]; − RGD): 0.032 fmol; Population of apoptotic cells (U87-MG cells [10]): 98.28%; Φem (Photophysical; CH3CN, 298 K): 0.003; Time to complete photodissociation of S,S-tetrazine moiety ([5]; steady-state irradiation at 450 nm, 298 K): 20 min; Cellular uptake efficiency after metabolic or endocytosis inhibitors (U87-MG cells [11]; 2-deoxy-D-glucose and oligomycin, or NH4Cl or chloroquine): substantially reduced; Amount of intracellular iridium at low temperature vs 37 °C (U87-MG cells [11]; 4 °C): significantly decreased; Internalisation after cation transporter inhibitor (U87-MG cells [11]; tetraethylammonium chloride (1 mM) pretreatment): remained unaffected; Intracellular ROS (CM-H2DCFDA emission) (U87-MG cells [12]; 450 nm 20 min vs dark): effective intracellular ROS generation; Mitochondrial membrane potential (rhodamine 123 emission) (U87-MG cells [12]; after 450 nm 20 min vs dark): significantly diminished in intensity
[Ir(pqe)2(bpy-CONH-SCN)](PF6) [complex 3]	135	2.7 ± 0.1	125	2.5 ± 0.1	634	0.69	4.79	0.02	648	0.35	0.81	88	3.5 ± 0.2	–	–	–	–	–
